Assay outcomes (PubChem)
AF4-AF9 inh: blocks AF4 peptide binding to human AF9; P42568; AlphaScreen, biotin-AF4 peptide binding to FLAG-AF9; inhibition, % at 10 µM; hit rate 0.47% among 350,000; AID 651704;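 active = every replicate reaching a set inhibition limit, whatever the replicate mean, cut at about 25% in these data; inconclusive = mean inhibition reaches that limit but some replicates miss it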
Target sequence (P42568 whole entry, looked up): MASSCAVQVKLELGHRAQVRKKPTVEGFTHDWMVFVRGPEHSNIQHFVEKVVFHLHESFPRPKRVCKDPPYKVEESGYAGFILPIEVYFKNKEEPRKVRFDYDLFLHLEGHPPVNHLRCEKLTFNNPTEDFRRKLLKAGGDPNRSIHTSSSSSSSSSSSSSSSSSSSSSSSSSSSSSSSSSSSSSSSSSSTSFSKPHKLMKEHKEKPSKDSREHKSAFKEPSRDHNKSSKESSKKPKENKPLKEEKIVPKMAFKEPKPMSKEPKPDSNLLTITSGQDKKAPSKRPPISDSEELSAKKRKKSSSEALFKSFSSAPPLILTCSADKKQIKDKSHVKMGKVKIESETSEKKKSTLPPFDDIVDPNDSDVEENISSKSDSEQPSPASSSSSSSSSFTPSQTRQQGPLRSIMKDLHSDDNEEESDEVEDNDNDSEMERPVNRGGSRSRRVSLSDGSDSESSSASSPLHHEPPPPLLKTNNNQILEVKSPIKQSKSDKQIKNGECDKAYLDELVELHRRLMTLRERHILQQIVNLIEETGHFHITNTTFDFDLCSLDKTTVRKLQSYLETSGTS
S100A4 inh HTS: inhibitors of human S100A4 binding to myosin IIA peptide. P26447. inhibition, % at 10.7 µM. hit rate 0.14% among 360,000. S100A4/TAMRA-MyoIIA peptide fluorescence polarization;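 active = mean inhibition of at least 70% across replicates, with every replicate also reaching that level; inconclusive = mean inhibition reaches 70% but some replicates fall short; inactive = mean inhibition below 70%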
Target sequence (P26447 whole entry, looked up): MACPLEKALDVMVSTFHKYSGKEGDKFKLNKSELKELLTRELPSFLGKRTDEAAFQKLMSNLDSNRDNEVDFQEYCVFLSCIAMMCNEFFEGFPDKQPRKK
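assay system = human S100A4 monomer with TAMRA-labelled myosin IIA peptide | also added = labelled myosin peptide probe, 5 nM | incubation = 5 min between mix addition and reading | control set = DMSO and TFP controls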
RAD52 inh: inhibitors of human RAD52 DNA annealing; recombinant RAD52 DNA annealing, FRET fluorescence; hit rate 0.46% among 360,000; AID 651710; P43351; inhibition, % at 18.7 µM;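 active = every replicate showing at least 50% inhibition; inconclusive = mean inhibition at least 50% but not in every replicate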
RAD54 inh: RAD54 (human) branch migration inhibition | RAD54 Holliday junction branch migration, FAM/BHQ fluorescence | inhibition, % at 10.4 µM | hit rate 0.14% among 360,000 | Q92698;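 active = mean normalized replicate activity at least 40 and at least half of replicates scoring 40 or more; inconclusive = only one of the two criteria met; inactive = mean below 40 and under half of replicates reaching 40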;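 note: inhibitors cause a drop in the FAM fluorescence signal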
GSIS activator: primary screen for activators of insulin secretion dependent on glucose, INS-1E cells, GLuc reporter luminescence; activation, % at 16.6 µM; INS-1E GLuc reporter insulin secretion, 2-3 h; AID 743287; hit rate 0.61% among 370,000;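 active = lowest replicate activation of at least 40%, so every replicate reaches that level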
Each line names hits and unclear results; the compound was inactive in the other large screens. Most compounds without a hit are left out; they make up all but 1.3% or so of the library.

Cn1cccc1CNC(=S)Nc1ccccc1Cl	none (no result: RAD54 inh)
COc1cc(C(=O)NCC(=O)N/N=C/c2cccnc2)cc(OC)c1OC	AF4-AF9 inh 45
Cc1cc(C)c(S(=O)(=O)NCc2ccc3c(c2)cc(C)n3C)c(C)c1	S100A4 inh HTS 83
CC(=O)N1[C@H](C(=O)NCCCN(C)C)[C@@H](CO)[C@@H]2Cn3c(ccc(-c4cccc(F)c4)c3=O)[C@@H]21	S100A4 inh HTS 101
CC(=O)Nc1ccc(-c2ccnc3c2CC(C)(C(=O)Nc2cccc(C(F)(F)F)c2)O3)cc1 (centres undefined)	none
NCC[C@@H]1CC[C@H](NS(=O)(=O)Cc2ccccc2)[C@@H](CO)O1	none
CCn1c(C)c(C)c2cc(C(=O)NCCCN3CCCCCC3)ccc21	AF4-AF9 inh 29
Cn1c(=O)c(Nc2ccc(O)cc2)c2c3c(cccc31)C(=O)c1ccccc1-2	AF4-AF9 inh 29 (no result: RAD54 inh)
Oc1c(CNc2ccccc2)cc(COCc2ccccc2)c2cccnc12	AF4-AF9 inh 68
O=C(NC1CCCC1)[C@@H]1[C@@H](CO)[C@@H]2Cn3c(cccc3=O)[C@H]1N2Cc1cc(F)ccc1F	none
Oc1cc2c(cc1O)C1c3ccc(O)c(O)c3OCC1(O)C2 (centres undefined)	AF4-AF9 inh 40
Cc1ccc(C(=O)C[n+]2ccc(Cc3ccccc3)cc2)cc1	none (no result: RAD54 inh)
O=C(O)COc1ccc2c3c(c(=O)oc2c1)CCC3	GSIS activator 131 (no result: AF4-AF9 inh, S100A4 inh HTS, RAD52 inh)
Cc1cc(NC(=O)c2ccccc2F)n(-c2nc3ccccc3[nH]2)n1	GSIS activator 64 (no result: AF4-AF9 inh, S100A4 inh HTS, RAD52 inh)
COc1cc(/C=N/N2CCN(c3ccccc3)CC2)cc(OC)c1OC(C)=O	AF4-AF9 inh 26
Cc1ccc(S(=O)(=O)N(C)C[C@H]2Oc3c(NC(=O)c4cc(C)nn4C)cccc3C(=O)N([C@@H](C)CO)C[C@H]2C)cc1	none
Cc1ccc(C(=O)n2nc(-c3cccnc3)nc2N)cc1	GSIS activator 72 (no result: AF4-AF9 inh, S100A4 inh HTS, RAD52 inh)
COc1ccc2c(c1OC)C[N+]1([O-])CCc3cc4c(cc3C1C2)OCO4 (centres undefined)	none
O=S1(=O)c2ccccc2OC(COCc2ccccc2)CN1C1CC1 (centres undefined)	GSIS activator 109
O=C(C[C@H]1C[C@H]2c3cc(NS(=O)(=O)c4ccc(F)cc4)ccc3O[C@H]2[C@H](CO)O1)NCc1cccc(F)c1	none
CCS(=O)(=O)Nc1ccc2c(c1)C(=O)N(C)[C@@H]1CC[C@H](CC(=O)Nc3ccccc3)O[C@@H]1CO2	none
COc1ccc(C(=O)NCC(=O)N/N=C/c2cccnc2)cc1OC	none
Cc1[nH]c(=O)[nH]c1C(=O)CCCCC(=O)O	AF4-AF9 inh 73
CC(=O)N(C)C[C@@H]1Oc2cc(C#Cc3cccnc3)ccc2S(=O)(=O)N([C@H](C)CO)C[C@@H]1C	none
C[C@@H]1CN([C@@H](C)CO)C(=O)c2cc(C#CC3CCCC3)cnc2O[C@@H]1CN(C)C(=O)C1CC1	none (no result: RAD54 inh)
COc1ccc(CN(C)C[C@@H]2Oc3ccc(NC(=O)Nc4ccc(OC)cc4)cc3C(=O)N([C@@H](C)CO)C[C@H]2C)cc1	RAD54 inh 62
O=C(C[C@H]1C[C@@H]2c3cc(NC(=O)CC4CC4)ccc3O[C@@H]2[C@@H](CO)O1)NCC1CC1	none
Cc1ccc(S(=O)(=O)Nc2ccc3c(c2)C(=O)N([C@H](C)CO)C[C@@H](C)[C@@H](CN(C)Cc2ccc(C(=O)Nc4ccccc4N)cc2)O3)cc1	none
COc1ccc2c3c([nH]c2c1)[C@@H](CO)N(CC1CC1)CC31CCN(C(=O)c2ccccc2F)CC1	none (no result: RAD54 inh)
O=C(C[C@H]1C[C@H]2c3cc(NC(=O)NC4CCCC4)ccc3O[C@H]2[C@@H](CO)O1)NCc1ccc2c(c1)OCO2	none
COc1ccc(CN(C)C[C@@H]2Oc3ccc(NC(=O)Nc4ccccc4)cc3C(=O)N([C@@H](C)CO)C[C@H]2C)cc1	RAD54 inh 53
COc1ccc(CN2CCOCC2)cc1OC	none (no result: AF4-AF9 inh, S100A4 inh HTS, RAD52 inh, GSIS activator)
Cc1ccc(S(=O)(=O)N2[C@H](CC(=O)OCc3ccccc3)OC[C@@H]2C(C)C)cc1	none (no result: RAD54 inh)
CCOc1cc(C2C(C#N)=C(N)SC(N)=C2C#N)ccc1OCCN1CCOCC1	GSIS activator 82 (no result: AF4-AF9 inh, S100A4 inh HTS, RAD52 inh)
CC(=O)Nc1ccc(-c2ccnc3c2CC(C)(C(=O)Nc2cccc(OC(F)(F)F)c2)O3)cc1 (centres undefined)	GSIS activator 69
CCCNC(=O)N(C)C[C@H]1Oc2cc(-c3ccccc3)ccc2S(=O)(=O)N([C@H](C)CO)C[C@H]1C	none
N#Cc1nccnc1S(=O)(=O)c1cccs1	GSIS activator 134 (no result: RAD54 inh)
C[C@H]1CN([C@@H](C)CO)C(=O)c2cccc(NC(=O)Nc3cccc4ccccc34)c2O[C@H]1CN(C)C	none (no result: RAD54 inh)
Cc1noc(C)c1NC(=O)N[C@H]1C=C[C@H](CC(=O)N2CCN(C)CC2)O[C@@H]1CO	none
COc1ccc2c3c(n(C)c2c1)[C@@H](CO)N(C(=O)Nc1ccc(F)cc1)CC31CN(Cc2cccnc2)C1	AF4-AF9 inh 27 (no result: RAD54 inh)
CCC(=O)Nc1ccc(C(=O)N/N=C/c2cccnc2)cc1	GSIS activator 44 (no result: AF4-AF9 inh, S100A4 inh HTS, RAD52 inh)
COc1ccc(CC(=O)Nc2cccc(-c3nnc(-c4ccc(C)cc4)o3)c2)cc1OC	none
CN(C)Cc1c(O)ccc2ccccc12	AF4-AF9 inh 31 (no result: RAD54 inh)
C[C@@H]1CCCCO[C@@H](CN(C)Cc2ccc(C(=O)O)cc2)[C@H](C)CN([C@@H](C)CO)C(=O)c2cc(NC(=O)c3ccncc3)ccc2O1	RAD52 inh 104
CCOC(=O)c1c2n(c3ccc(OC(C)=O)cc13)CCC2	GSIS activator 48
C[C@@H]1CN([C@H](C)CO)C(=O)c2cc(NC(=O)Nc3ccccc3)ccc2O[C@@H](C)CCCCO[C@@H]1CN(C)Cc1ccc(C(=O)O)cc1	none
OC[C@H]1[C@H](c2ccc(C3=CCCC3)cc2)[C@H]2CN(CCC(F)(F)F)CCCCN21	none (no result: GSIS activator)
CCC(=O)N1[C@H](C(=O)N[C@H](C)c2ccccc2)[C@@H](CO)[C@@H]2Cn3c(cccc3=O)[C@@H]21	none (no result: RAD54 inh)
CCNC(=O)[C@H]1N[C@H]2c3ccc(-c4cccc(C(=O)N(C)C)c4)c(=O)n3C[C@H]2[C@@H]1CO	S100A4 inh HTS 83
O=S(=O)(c1ccc(=S)[nH]c1)N1CCCCCC1	GSIS activator 42
CNC(=O)C[C@@H]1CC[C@H]2[C@H](COc3ccc(NC(=O)c4ccccc4F)cc3C(=O)N2C)O1	none (no result: AF4-AF9 inh, S100A4 inh HTS, RAD52 inh)
CN(C)C(=O)C[C@H]1C=C[C@@H](NC(=O)NC2CCCC2)[C@@H](CO)O1	none
O=C(C[C@H]1CC[C@H]2[C@@H](COC[C@@H](O)CN2S(=O)(=O)c2ccccc2)O1)NCC1CCCCC1	none
Cc1ccccc1S(=O)(=O)N1C[C@H](O)COC[C@@H]2O[C@@H](CC(=O)NCCc3ccccc3)CC[C@H]21	RAD52 inh 58
COc1ccc(C2N(c3ccc(Cl)cc3)N=C(C(C)=O)N(C)N2C(C)=O)cc1 (centres undefined)	AF4-AF9 inh 28 (no result: RAD54 inh)
